Screening data deposited in PubChem by several laboratories.
In the library only some 2.9% were active in any assay of this set; here they are far more common.
SENP1 FRET inh = SENP1 (human) catalytic domain inhibition; Q9P0U3; recombinant SENP1 catalytic domain, CyPet-SUMO1-YPet FRET cleavage; inhibition, % at 10 µM; 360,000 compounds, 0.21% hits; AID 624204;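 active means inhibition at least 30% at 10 µM, raw YFP signal under a set limit, fluorescence ratio 0.5 to 1.5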;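 further: 0% = enzyme with DMSO and 100% = no enzyme wells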
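Test system: hSENP1 catalytic domain, recombinant; Amount: 20 pM final SENP1 enzyme; Medium: Tris pH 8 buffer plus EDTA, NaCl, BME, BSA, NP40, catalase; Schedule: 50 min enzyme reaction, room temperature, light-protected; Technique: FRET fluorescence in CFP and YFP emission channels; Controls: no-enzyme wells low, DMSO-plus-enzyme wells high control.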
HSP90 inh = HSP90 refolding inhibition in rabbit reticulocyte lysate. inhibition, % at 5.6 µM. luciferase refolding luminescence, 3 h. AID 1789. 290,000 compounds, 0.91% hits;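 active means inhibition above the screen-wide mean plus 3 SD, computed separately per campaign, cut at about 16% in these data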;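 further: 0% = DMSO wells and 100% = 60 µM geldanamycin wells; inhibitors lower the luminescence because luciferase stays unfolded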
SENP8 block-1 = inhibitors of human SENP8 protease. Q96LD8. recombinant SENP8, Nedd8 substrate fluorescence. inhibition, % at 20 µM. 360,000 compounds, 0.64% hits; in the data active means inhibition mostly above about 40%, no sharp cut-off; inactive means mostly below about 27%
SENP7 inh = blocks the human protease SENP7 | Q9BQF6 | recombinant SENP7, Z-RLRGG-aminoluciferin luminescence, 40 min | inhibition, % at 5 µM | 330,000 compounds, 1.5% hits | AID 434973;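 active means inhibition above about 50% at the single test dose, limit read from the data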;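 further: plate controls were DMSO with enzyme for no effect and no enzyme buffer wells for full effect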
SENP6 inh = SENP6 protease inhibition. 330,000 compounds, 1.8% hits. Q9GZR1. AID 2599. Recombinant SENP6 catalytic domain, aminoluciferin luminescence. inhibition, % at 10 µM;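 active means inhibition above about 50% at the single tested dose, limit read from the data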;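 further: plate controls were DMSO wells with enzyme for no effect and DMSO wells lacking enzyme for full effect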
Target sequence (Q9GZR1 628-1112 limits assumed): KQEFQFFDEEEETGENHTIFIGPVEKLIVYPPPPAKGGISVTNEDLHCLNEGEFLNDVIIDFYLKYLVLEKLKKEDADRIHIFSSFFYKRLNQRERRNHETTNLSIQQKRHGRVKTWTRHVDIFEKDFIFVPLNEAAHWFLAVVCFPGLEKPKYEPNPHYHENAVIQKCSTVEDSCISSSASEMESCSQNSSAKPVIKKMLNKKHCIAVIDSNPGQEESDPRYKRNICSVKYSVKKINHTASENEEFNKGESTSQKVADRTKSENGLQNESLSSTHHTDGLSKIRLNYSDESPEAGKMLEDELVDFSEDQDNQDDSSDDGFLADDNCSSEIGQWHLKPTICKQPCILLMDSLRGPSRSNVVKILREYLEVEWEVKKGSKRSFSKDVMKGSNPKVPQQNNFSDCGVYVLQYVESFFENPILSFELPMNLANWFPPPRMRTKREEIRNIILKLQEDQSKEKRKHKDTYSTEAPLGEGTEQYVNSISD
SENP8 block-2 = inhibitors of human SENP8 protease | Q96LD8 | purified SENP8, Z-RLRGG-aminoluciferin cleavage, luminescence | inhibition, % at 10 µM | 330,000 compounds, 1.2% hits | AID 2540; in the data active means inhibition above about 50%
HSP90 inh confirm = confirmation of HSP90 inhibitors. shares compounds with HSP90 inh. rabbit reticulocyte lysate, luciferase refolding luminescence, 3 h. inhibition, % at 5.9 µM. 2,300 compounds, 64% hits; in the data active means inhibition above about 18%;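 further: 0% = vehicle wells and 100% = reference inhibitor wells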
FLuc counter = counter-screen for HSP90 inhibitors: inhibitors of firefly luciferase. purified native firefly luciferase, luminescence. 2,300 compounds, 48% hits. AID 1847. shares compounds with HSP90 inh. inhibition, % at 5.9 µM;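 active means inhibition above the mean inhibition of all tested sample wells plus 3 SD, cut at about 10% in these data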;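 further: 0% = DMSO with luciferase and 100% = wells lacking luciferase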
* hit, by the source's call; · = no result shown.

SMILES	SENP1 FRET inh	HSP90 inh	SENP8 block-1	SENP7 inh	SENP6 inh	SENP8 block-2	HSP90 inh confirm	FLuc counter
COc1ccc(CCNC(=O)CSc2nnc(CNC(=O)c3cc(OC)c(OC)c(OC)c3)o2)cc1OC	0	-1	21	11	3	-15	·	·
CCCCC(=O)Nc1nc2ccc(C(=O)OC)cc2s1	-6	41*	-8	-12	-36	-12	59*	-16
Cc1cccc(N(CC(=O)NCC2CCCO2)C(=O)CNS(=O)(=O)c2ccc(Cl)cc2)c1 (stereo not given)	1	-1	13	-7	-10	3	·	·
O=C(CSc1ncccc1C(=O)O)c1ccc2ccccc2c1	-1	96*	3	-1	21	2	93*	-10
CCc1nnc(NC(=O)c2ccc(OC)cc2OC)s1	0	21*	-3	-1	-24	-14	47*	43*
CCCc1ccccc1OCCNC(=O)c1cc(=O)n(C)c(=O)n1C	0	3	5	-8	-8	-8	·	·
CCC(=O)Nc1ccc2nc(C3CC3)n(Cc3ccc(C(C)(C)C)cc3)c(=O)c2c1	0	22*	-17	91*	86*	71*	21*	17*
O=C(Nc1nc(=O)c2ccccc2s1)c1ccc(Cl)cc1	3	1	24	27	7	-22	·	·
CC(C)[C@H](NC(N)=O)C(=O)Nc1cccc(S(=O)(=O)N2CCOCC2)c1	2	0	10	4	1	1	·	·
CC(C)c1ccc(N(CC(=O)NCc2cccnc2)S(=O)(=O)c2ccccc2)cc1	-1	27*	5	-6	5	-10	1	-3
COC(=O)c1sc(NC(=O)CSc2nnnn2-c2cccc(OC)c2)nc1C	1	20*	20	3	0	3	1	-7
COc1cc(/C=C(/C#N)c2nc3ccccc3[nH]2)ccc1OCC(=O)Nc1ccccc1C	-21	-2	-266	-2	-9	11	·	·
CCOc1cc(N2CCOCC2)c(OCC)cc1NC(=O)c1ccc(OC)c(S(=O)(=O)N2CCOCC2)c1	27	·	10	0	-16	-2	·	·
Cc1cc(NC(=O)CCN2CCC(C)CC2)ccc1Br	-1	1	17	5	-10	14	·	·
Cc1cc(-c2csc(NC(=O)c3cc4ccccc4o3)n2)c(C)n1C	-9	41*	-22	1	2	2	34*	-14
Nc1ccc(Cc2nc3c(ccc4ccccc43)[nH]2)cc1	-3	-5	-36	1	-9	-6	·	·
CC1Cc2cc(/C(O)=C3/C(=O)C(=O)N(CCCn4ccnc4)C3c3ccco3)ccc2O1 (stereo not given)	-9	42*	-50	11	5	-8	40*	39*
O=[N+]([O-])c1ccc(N=Nc2ncc[nH]2)cc1	14	55*	31	-5	11	-1	57*	-18
O=C(N/N=C/c1ccc(O)cc1)c1cccc(C(F)(F)F)c1	3	-3	-16	-1	-8	-7	·	·
CC(C)c1nc(CNC(=O)C2CCC(=O)N(CCc3ccc(Cl)cc3)C2)no1 (stereo not given)	-1	-3	9	-3	-13	-4	·	·
Cc1cccc(NC(=O)CN(c2ccc(C(C)C)cc2)S(=O)(=O)c2c(C)nn(C)c2C)n1	0	1	6	6	2	-2	·	·
COc1ccc(NC(=S)NNC(=O)Cn2nc([N+](=O)[O-])cc2C)cc1	2	41*	8	6	-18	-9	4	1
CN(C)CCNC(=O)c1cccc(-c2cnc3c(NC=O)cc(/C=C/c4ccccc4)cn23)c1	-32	·	-499	·	·	·	·	·
COc1cccc(CNC(=O)[C@@H](C)N2C(=O)N3CCc4c([nH]c5ccc(OC)cc45)C3(C)C2=O)c1 (stereo not given in full)	-10	-5	-11	9	-11	0	·	·
CC(=O)Nc1ccc(NC(=O)Nc2ccccc2)cc1	0	-1	14	17	13	-2	·	·
SMILES	SENP1 FRET inh	HSP90 inh	SENP8 block-1	SENP7 inh	SENP6 inh	SENP8 block-2	HSP90 inh confirm	FLuc counter
COc1cccc2c1C(=O)c1ccc3ccccc3c1C2=O	3	26*	-94	20	23	22	-1	-24
CCOc1ccc(NC(=O)Nc2nnc(CC)s2)cc1	-2	18*	27	-17	-17	-10	-2	-9
OC(c1cccc(Cl)c1)c1nc(/C=C/c2ccc(C(F)(F)F)cc2)cs1 (stereo not given)	1	·	-59	·	·	·	·	·
Cc1ccc(Cl)cc1N(CC(=O)NC(C)c1ccccc1)S(C)(=O)=O (stereo not given)	3	-2	10	-1	12	3	·	·
COc1ccc(/C=N/NC(=S)Nc2ccccc2[N+](=O)[O-])cc1O	3	51*	19	·	·	·	53*	11*
Cc1nc(NC(N)=S)sc1C(=O)Nc1ccccc1	-19	19*	11	13	6	3	26*	-7
Cc1ccc(-c2cc(C(=O)N/N=C/c3ccco3)[nH]n2)cc1	-1	22*	10	6	-28	-6	19*	24*
CN(C)c1ccc(-c2nn3c(-c4cccnc4)nnc3s2)cc1	·	·	·	-1	-10	-7	·	·
Cc1ccc(C(=O)n2c3ccccc3c3ccccc32)cc1	1	17*	8	0	11	5	-1	-20
CCSc1nnc(-c2ccccc2N=Cc2c(C)[nH]n(-c3ccccc3)c2=O)c(=O)[nH]1	2	-3	23	-5	-23	-10	·	·
CC1Cc2cc(/C(O)=C3/C(=O)C(=O)N(CCCn4ccnc4)C3c3ccncc3)ccc2O1 (stereo not given)	-3	-2	9	-10	-9	2	·	·
COc1ccc(C(c2c(C)[nH]n(-c3ccccc3)c2=O)c2c(C)[nH]n(-c3ccccc3)c2=O)cc1OC	2	22*	84*	31	8	-4	-1	-9
Cc1cccc([C@@H]2[C@@H]3C(=O)N(Cc4ccccc4)C(=O)[C@@H]3[C@]3(Cc4ccc(Cl)cc4)C(=O)N(c4ccc(Br)cc4)C(=O)N23)c1	-2	27*	19	-10	-18	-6	12	-7
COc1cc(OC)nc(NC(=O)CSc2nnc(-c3ccccc3)n2C2CCCCC2)n1	2	-2	19	3	-3	-4	·	·
CC1(C)C(C=C(Cl)Cl)C1C(=O)N(Cc1cccc(Cl)c1)C1CCS(=O)(=O)C1 (stereo not given)	-1	17*	8	8	-6	2	1	-10
CCCS(=O)(=O)NC(=O)C1(C)CCCN(C(=O)c2cc(C)n(C(C)(C)C)n2)C1 (stereo not given)	1	·	18	·	·	·	·	·
Cc1nnc(N/N=C/c2cc([N+](=O)[O-])c(N3CCC(C)CC3)cc2N2CCC(C)CC2)n1N	0	76*	34	4	17	-3	-9	-9
O=C(O)C1C2C=CC(C2)C1C(=O)Nc1cccc(C(=O)N2CCCCC2)c1 (stereo not given)	0	30*	-1	0	-15	7	-7	-10
